Legend:
[1] = test system: AR-V7 and AR mutants (T878A, K581R, V716M, L702H); test: PSA luciferase reporter, AR-V7 and AR mutants in 293 cells; format: cell-based; conditions: FBS conditions, 16 hours, Fig.2G
How it was run: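 293 cells in FBS medium transfected with vector, AR-V7 or mutant AR (T878A, K581R, L702H, V716M) plus a PSA promoter–luciferase plasmid. Then exposed to anti-androgens or test compound for 16 h before luciferase read-out. Mean ± SD of three independent experiments.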

wild-type AR (WT-AR) = test: PSA luciferase reporter, WT-AR in 293 cells; format: cell-based; conditions: FBS conditions, 16 hours, Fig.2G
C4-2B MDVR cells = test: Cell growth assay; format: cell-based; conditions: for cell growth, 3 days: FBS, 5 μM Abi, 20 μM Enza, 20 μM Apal, 0.25-1.0 μM ARVibs, Fig.4A-4B
CWR22Rv1 cells = test: Cell growth assay; format: cell-based; conditions: for cell growth, 3 days: CWR22Rv1, FBS, 5 μM Abi, 20 μM Enza, 20 μM Apal, 0.25-1.0 μM ARVibs, Fig.4A-4B
CWR22Rv1 xenografts = test: CWR22Rv1 tumor xenografts in SCID mice; format: in vivo; conditions: 25 mg/Kg i.p., Supplementary Fig.6B
How it was run: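 C.B17 SCID males, 4–5 weeks old, given 3 million CWR22Rv1 cells mixed 1:1 with matrigel s.c. in flank. Randomized at 50–100 mm3 tumor volume. Test compound 25 mg/kg i.p. vs vehicle (15% Cremophor EL, 82.5% PBS, 2.5% DMSO, i.p.). Calipers twice weekly; volume = L×W×W×0.52. Tumors, liver and kidney harvested and weighed after 3 weeks; liver and kidney H&E stained.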

LuCaP 35CR xenografts = test: LuCaP35CR PDX model, oral administration; format: in vivo, mice; conditions: 150 mg/Kg p.o.
AR = test: Western blot of AR expression in CWR22Rv1 cells; format: cell-based; conditions: 1 μM, 16 hours
[2] = ref [20], [21]; cited from earlier work
VCaP xenografts = test: Relapsed VCaP tumor model, combination with Enza; format: in vivo, mice; conditions: relapsed VCaP tumors

Q: For `CC(O)(CS(=O)(=O)c1ccc(F)cc1)C(=O)Nc1ccc(C#N)c(C(F)(F)F)c1` (centres unmarked) [bicalutamide], which “transcriptional activity mediated by AR-V7 and AR mutants” value (“transcriptional activity mediated” for short) [1] is on record?
A: Its value is “could not suppress”.

Q: What about the WT-AR transcriptional activity (wild-type AR (WT-AR)) of the same compound?
A: The WT-AR transcriptional activity was “suppress”.

Q: Which “enhancement of Enza treatment (cell growth)” value (C4-2B MDVR cells; 0.25 μM with 20 μM Enza, 3 days, Supplementary Fig.6E) does the source give for `O=C(Nc1ccc([N+](=O)[O-])cc1Cl)c1cc(Cl)ccc1O` [niclosamide] here?
A: Its value is “profoundly enhanced”.

Q: What about the “enhancement of Enza treatment (cell growth)” value (CWR22Rv1 cells; CWR22Rv1, 0.5 μM with 20 μM Enza, 3 days, Fig.6A) of the same compound?
A: Its value is “profoundly enhanced”.

Q: What about the mouse body weight (CWR22Rv1 xenografts) of the same compound?
A: Its mouse body weight is “did not affect”.

Q: What about the “suppression of tumor growth / tumor volume compared to vehicle control” value (LuCaP 35CR xenografts; Fig.5C) of the same compound?
A: Its value is 50%.

Q: And the “tumor PSA expression (mouse serum)” value (LuCaP 35CR xenografts; Fig.5F)?
A: The value was “slightly suppressed”.

Q: And the “inhibition of AR expression” value (AR; dose series, Fig.1C left)?
A: Its value is 84.42%.

Q: And the “inhibition of AR expression” value (AR; western blot, Fig.1B)?
A: Its value is 89.73%.

Q: And the bioavailability [2]?
A: The bioavailability was ~ 10%.

Q: Which “cell growth, 3 days” value (C4-2B MDVR cells) does the source give for `CNC(=O)c1ccc(N2C(=S)N(c3ccc(C#N)c(C(F)(F)F)c3)C(=O)C2(C)C)cc1F` [Enza, enzalutamide] here?
A: Its value is “resistant”.

Q: And the “transcriptional activity mediated” value [1]?
A: Its value is “could not suppress”.

Q: And the “cell growth, 3 days” value (CWR22Rv1 cells)?
A: Its value is “resistant”.

Q: What about the “tumor PSA expression (mouse serum), single treatment” value (VCaP xenografts; Fig.6F) of the same compound?
A: Its value is “slightly, but insignificantly, suppressed”.

Q: What about the “tumor growth, single treatment” value (VCaP xenografts; Enza 20 mg/Kg p.o., ARVib-7 75 mg/Kg orally, Fig.6C-6E) of the same compound?
A: Its value is “insignificantly inhibited”.

Q: For `C[C@]12CC[C@H](O)CC1=CC[C@@H]1[C@@H]2CC[C@]2(C)C(c3cccnc3)=CC[C@@H]12` [Abi, abiraterone], which “cell growth, 3 days” value (C4-2B MDVR cells) is on record?
A: Its value is “resistant”.

Q: And the “cell growth, 3 days” value (CWR22Rv1 cells)?
A: The value was “resistant”.

Q: For `CNC(=O)c1ccc(N2C(=S)N(c3cnc(C#N)c(C(F)(F)F)c3)C(=O)C23CCC3)cc1F` [Apal, apalutamide], which “cell growth, 3 days” value (C4-2B MDVR cells) is on record?
A: Its value is “resistant”.

Q: What about the “transcriptional activity mediated” value [1] of the same compound?
A: The value was “could not suppress”.

Q: What about the “cell growth, 3 days” value (CWR22Rv1 cells) of the same compound?
A: Its value is “resistant”.

Reference: paper PMC8413131 (Oncogene, 2021)
